The source made the active and inactive calls. No cut-off for these calls is given here.

Assay [1] has as its system L6. Nature of the assay: Induction of glucose uptake in rat L6 cells harboring GLUT4-myc assessed as glucose uptake at 10 uM relative to control. The assay is classed as functional. An outline of the steps:
(§1)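 L6-GLUT4myc rat skeletal muscle cells were exposed once to test compound at 10 µM. Glucose uptake was read and reported as fold increase and as percent stimulation over untreated control.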

Assay [2] has as its system L6. Nature of the assay: Induction of glucose uptake in rat L6 cells harboring GLUT4-myc assessed as fold change in glucose uptake at 10 uM. In kind it is functional. An outline of the steps:
as §1

For assay [3], the target named is T1, Solute carrier family 2, facilitated glucose transporter member 4 (Rattus norvegicus) (UniProt P19357).
T1 sequence (whole entry): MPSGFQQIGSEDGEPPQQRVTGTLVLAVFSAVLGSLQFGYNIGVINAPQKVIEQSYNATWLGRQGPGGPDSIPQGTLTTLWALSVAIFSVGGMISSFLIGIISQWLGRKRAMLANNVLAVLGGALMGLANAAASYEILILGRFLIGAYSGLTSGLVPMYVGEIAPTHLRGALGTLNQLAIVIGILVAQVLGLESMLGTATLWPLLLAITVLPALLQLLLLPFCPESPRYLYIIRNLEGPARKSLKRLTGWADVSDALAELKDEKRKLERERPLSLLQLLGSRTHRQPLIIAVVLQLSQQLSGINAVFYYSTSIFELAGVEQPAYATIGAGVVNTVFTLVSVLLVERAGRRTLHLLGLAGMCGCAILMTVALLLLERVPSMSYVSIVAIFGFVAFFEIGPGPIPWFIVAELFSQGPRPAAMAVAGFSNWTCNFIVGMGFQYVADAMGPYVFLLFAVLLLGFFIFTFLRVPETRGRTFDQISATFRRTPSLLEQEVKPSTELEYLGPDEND
Nature of the assay: Induction of GLUT4 translocation in rat L6 cells harboring GLUT4-myc assessed as increase in surface level GLUT4myc at 10 uM after 16 hrs. In kind it is cell-based.

The subject of assay [4] is L6. Nature of the assay: Induction of glucose uptake in rat L6 cells harboring GLUT4-myc assessed as fold change in glucose uptake at 500 uM. The assay is classed as functional. In a few lines:
(§2)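 L6-GLUT4myc skeletal muscle cells were exposed to the reference agent at 500 µM. Glucose uptake was measured as fold increase and as percent stimulation relative to untreated control.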

Assay [5] deals with T1, Solute carrier family 2, facilitated glucose transporter member 4 (Rattus norvegicus). Nature of the assay: Induction of GLUT4 translocation in rat L6 cells harboring GLUT4-myc assessed as fold change in increase of surface level GLUT4myc at 500 uM after 16 hrs. In kind it is cell-based. In a few lines:
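L6-GLUT4myc myotubes were exposed for 16 h, and cell-surface GLUT4myc level was then measured. Experiments were done in triplicate and expressed as mean ± SE, with p relative to the unstimulated control.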

Assay [6] relates to L6. Nature of the assay: Induction of glucose uptake in rat L6 cells harboring GLUT4-myc assessed as glucose uptake at 500 uM relative to control. In kind it is functional. In a few lines: as §2

Turning to `CCOC(=O)C(C)Oc1ccc(-c2nc3c(cnn3-c3ccc(OC)cc3)c(=O)[nH]2)cc1` (configuration not stated), in assay [1], the Activity is given as 34.4%. Moreover, the “fold change (FC)” value in assay [2] came out at 1.34. The result in assay [3] was Active.

As to `CCOC(=O)CCCOc1ccc(-c2nc3c(cnn3-c3ccccc3)c(=O)[nH]2)cc1`, the Activity in assay [1] is -8.3%.

As to `CCOC(=O)CCCOc1ccc(-c2nc3c(cnn3-c3ccc(F)cc3F)c(=O)[nH]2)cc1`, the Activity in assay [1] is on record as 2.9%.

In the case of `CCOC(=O)C(C)(C)Oc1ccc(-c2nc3c(cnn3-c3ccc(OC)cc3)c(=O)[nH]2)cc1`, the Activity in assay [1] is 5%.

Take `CCOC(=O)C(C)Oc1ccc(-c2nc3c(cnn3-c3ccccc3)c(=O)[nH]2)cc1` (configuration not stated): in assay [1], the Activity came out at 34%. In addition, the “fold change (FC)” value in assay [2] worked out at 1.34. Moreover, in assay [3], the result was Active.

With `CCOC(=O)C(C)Oc1ccc(-c2nc3c(cnn3-c3ccc(F)cc3)c(=O)[nH]2)cc1` (configuration not stated), the Activity in assay [1] was 0.6%.

`CCOC(=O)C(C)(C)Oc1ccc(-c2nc3c(cnn3-c3ccc(C)c(C)c3)c(=O)[nH]2)cc1`: in assay [1], the Activity is reported as 12.9%.

For the compound `CCOC(=O)C(C)Oc1ccc(-c2nc3c(cnn3-c3ccc(F)cc3F)c(=O)[nH]2)cc1` (configuration not stated), the Activity in assay [1] is -14.7%.

With `CCOC(=O)C(C)(C)Oc1ccc(-c2nc3c(cnn3-c3ccc(F)cc3)c(=O)[nH]2)cc1`, the Activity in assay [1] was found to be 0.6%.

With `CCOC(=O)C(C)(C)Oc1ccc(-c2nc3c(cnn3-c3ccccc3)c(=O)[nH]2)cc1`, the Activity in assay [1] came out at 34.4%. In addition, the “fold change (FC)” value in assay [2] is reported as 1.34. The outcome in assay [3] was Active.

Regarding `CCOC(=O)COc1ccc(-c2nc3c(cnn3-c3ccccc3)c(=O)[nH]2)cc1`, the Activity in assay [1] was -8.6%.

As for `CCOC(=O)C(C)Oc1ccc(-c2nc3c(cnn3-c3ccc(F)cc3)c(=O)n2C)cc1` (configuration not stated), in assay [1], the Activity is 2.9%.

Consider `CCOC(=O)COc1ccc(-c2nc3c(cnn3-c3ccc(F)cc3F)c(=O)[nH]2)cc1`, for which, in assay [1], the Activity is -1.6%.

`CCOC(=O)C(C)Oc1ccc(-c2nc3c(cnn3-c3ccc(C)c(C)c3)c(=O)[nH]2)cc1` (configuration not stated): the Activity in assay [1] is recorded as -17.2%.

Take `CCOC(=O)COc1ccc(-c2nc3c(cnn3-c3ccc(F)cc3)c(=O)[nH]2)cc1`: the Activity in assay [1] was determined as 23.7%.

On to `CCOC(=O)CCCOc1ccc(-c2nc3c(cnn3-c3ccc(OC)cc3)c(=O)[nH]2)cc1`, for which the Activity in assay [1] turned out to be 10.4%.

`CCOC(=O)COc1ccc(-c2nc3c(cnn3-c3ccc(C)c(C)c3)c(=O)[nH]2)cc1`: the Activity in assay [1] is given as -16.8%.

For the compound `CCOC(=O)CCCOc1ccc(-c2nc3c(cnn3-c3ccc(C)c(C)c3)c(=O)[nH]2)cc1`, the Activity in assay [1] was determined as 54%. For the same compound, the “fold change (FC)” value in assay [2] was determined as 1.54. In addition, in assay [3], the result was Active.

Consider `CCOC(=O)CCCOc1ccc(-c2nc3c(cnn3-c3ccc(F)cc3)c(=O)[nH]2)cc1`, for which the Activity in assay [1] is given as 6.4%.

Regarding `CN(C)C(=N)NC(=N)N` [METFORMIN], the “fold change (FC)” value was 1.48 in assay [4] and 1.45 in assay [5]. The Activity in assay [6] was 48%.

With `CCOC(=O)C(C)(C)Oc1ccc(-c2nc3c(cnn3-c3ccc(F)cc3F)c(=O)[nH]2)cc1`, the Activity in assay [1] was -12.8%.

Consider `CCOC(=O)COc1ccc(-c2nc3c(cnn3-c3ccc(OC)cc3)c(=O)[nH]2)cc1`, for which, in assay [1], the Activity is reported as 13.1%.

For the origin of these results see ChEMBL document CHEMBL4715886, “Microwave-assisted efficient synthesis of pyrazole-fibrate derivatives as stimulators of glucose uptake in skeletal muscle cells” (2021).
